As usually defined, the Ki is a measure of affinity in units of concentration, obtained from inhibition or displacement. The low end stands for higher affinity, the high end for lower affinity. Usually IC50 stands for the concentration that gives 50% inhibition. Read a high IC50 as weaker potency in that assay.

Activity calls are given as the source filed them. The calls are words filed in the database; no cut-off is given here.

We go through ten compounds from ChEMBL document CHEMBL4138091, “Quinazoline based α1-adrenoreceptor antagonists with potent antiproliferative activity in human prostate cancer cell lines” (Eur J Med Chem, 2017).

The test system of assay [1] is LNCaP. Put plainly: Antiproliferative activity against human LNCAP cells at 0.1 to 50 uM after 120 hrs by MTT assay. It is filed as functional, cell-based. In short, it runs like this:
(§1)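 DU-145, PC-3 and LNCaP cells grown in RPMI with 10% fetal calf serum, 37 °C, 5% CO₂; seeded at 5 × 10³ cells/well, exposed to 0.1–50 µM for 120 h. After PBS wash, MTT (5 mg/mL) in PBS 4 h, formazan dissolved in isopropanol, read at 570 nm. Viability as % of untreated; IC50 from at least three independent dose-response curves.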
Background: Formazan colour is commonly taken as a measure of viable cells.

In assay [2] the target is T1, Alpha-1B adrenergic receptor (Homo sapiens, UniProt P35368).
T1 sequence (P35368 whole entry): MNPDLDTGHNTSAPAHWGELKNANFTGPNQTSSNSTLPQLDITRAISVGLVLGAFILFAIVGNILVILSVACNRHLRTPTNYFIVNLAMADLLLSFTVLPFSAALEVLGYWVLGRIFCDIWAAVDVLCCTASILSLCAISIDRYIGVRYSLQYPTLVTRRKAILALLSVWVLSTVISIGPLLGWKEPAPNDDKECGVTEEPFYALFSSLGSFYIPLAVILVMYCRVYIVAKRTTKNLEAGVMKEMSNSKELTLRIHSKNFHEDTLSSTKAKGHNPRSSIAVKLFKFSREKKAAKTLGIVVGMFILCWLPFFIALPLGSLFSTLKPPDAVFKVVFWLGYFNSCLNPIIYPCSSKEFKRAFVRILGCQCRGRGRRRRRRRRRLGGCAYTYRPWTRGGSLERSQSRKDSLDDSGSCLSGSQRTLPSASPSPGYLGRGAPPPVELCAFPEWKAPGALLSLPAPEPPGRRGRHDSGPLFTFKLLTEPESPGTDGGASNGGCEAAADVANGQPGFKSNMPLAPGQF
Put plainly: Displacement of [3H]prazosin from human alpha1B adrenoceptor expressed in CHO cell membranes after 30 mins.

Assay [3] concerns PC-3. The assay is described as follows: Antiproliferative activity against human PC3 cells at 0.1 to 50 uM after 120 hrs by MTT assay. It is filed as functional, cell-based. In short, it runs like this:
as §1

Assay [4] deals with DU-145. The assay is described as follows: Antiproliferative activity against human DU145 cells at 0.1 to 50 uM after 120 hrs by MTT assay. It is filed as functional, cell-based. In short, it runs like this:
as §1

The target of assay [5] is T2, Alpha-1D adrenergic receptor (Homo sapiens, UniProt P25100).
T2 sequence (P25100 whole entry): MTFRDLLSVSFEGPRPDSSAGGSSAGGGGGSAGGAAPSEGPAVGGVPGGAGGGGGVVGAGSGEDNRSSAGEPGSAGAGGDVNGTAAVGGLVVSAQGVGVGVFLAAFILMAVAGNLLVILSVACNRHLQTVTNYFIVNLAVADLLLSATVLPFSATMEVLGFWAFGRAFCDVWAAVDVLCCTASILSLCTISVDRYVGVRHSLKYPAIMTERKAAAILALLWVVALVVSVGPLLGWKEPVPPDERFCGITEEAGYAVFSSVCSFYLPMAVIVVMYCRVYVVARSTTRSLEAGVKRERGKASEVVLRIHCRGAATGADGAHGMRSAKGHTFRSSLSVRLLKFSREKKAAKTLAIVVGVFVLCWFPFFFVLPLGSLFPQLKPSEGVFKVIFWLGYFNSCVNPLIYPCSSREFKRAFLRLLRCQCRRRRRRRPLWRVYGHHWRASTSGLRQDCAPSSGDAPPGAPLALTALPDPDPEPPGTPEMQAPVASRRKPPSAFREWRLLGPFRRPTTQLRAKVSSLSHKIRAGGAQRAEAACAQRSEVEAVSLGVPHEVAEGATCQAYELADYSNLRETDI
The assay is described as follows: Displacement of [3H]prazosin from human alpha1D adrenoceptor expressed in CHO cell membranes after 30 mins.

For assay [6], the system named is Panel NCI-60 (60 carcinoma cell lines). The assay is described as follows: Antiproliferative activity against human NCI60 cells at 10 uM after 48 hrs by SRB assay. The class given is functional, cell-based. A digest of the protocol:
(§2)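 NCI one-dose screen at 10 µM across 60 human tumour lines, 48 h exposure; growth given relative to no-drug control and to time-zero cell number, so 0–100 means inhibition and below 0 lethality; 100 means no inhibition.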
For orientation: Sulforhodamine B stains cellular protein and so reports cell mass.

The target in assay [7] is T3, Alpha-1A adrenergic receptor (Homo sapiens, UniProt P35348).
T3 sequence (P35348 whole entry): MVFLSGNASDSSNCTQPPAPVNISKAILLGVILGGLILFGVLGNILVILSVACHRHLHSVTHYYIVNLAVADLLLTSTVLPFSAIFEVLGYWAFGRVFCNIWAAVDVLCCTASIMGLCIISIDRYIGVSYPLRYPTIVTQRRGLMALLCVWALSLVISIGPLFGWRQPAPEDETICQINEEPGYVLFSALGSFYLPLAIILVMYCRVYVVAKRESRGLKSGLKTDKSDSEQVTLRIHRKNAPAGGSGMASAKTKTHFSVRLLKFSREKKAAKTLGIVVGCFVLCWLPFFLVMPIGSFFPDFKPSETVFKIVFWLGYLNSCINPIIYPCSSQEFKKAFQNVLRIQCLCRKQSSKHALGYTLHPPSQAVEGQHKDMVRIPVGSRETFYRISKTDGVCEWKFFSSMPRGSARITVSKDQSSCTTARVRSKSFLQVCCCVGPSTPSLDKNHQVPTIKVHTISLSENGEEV
The assay is described as follows: Displacement of [3H]prazosin from human alpha1A adrenoceptor expressed in CHO cell membranes after 30 mins. (In general: Loss of bound radioactivity is the signal in a displacement assay; it reports binding, not function.)

Assay [8] deals with LNCaP. Put plainly: Antiproliferative activity against human LNCAP cells after 120 hrs by MTT assay. It is filed as functional, cell-based. A digest of the protocol:
as §1

Assay [9] relates to LNCaP. Put plainly: Induction of apoptosis in human LNCAP cells assessed as increase in DNA fragmentation at 10 uM after 24 hrs by spectrophotometer relative to control. It is filed as functional. A digest of the protocol: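 LNCaP cells seeded at 1 × 10³ cells/well, exposed to compounds (1–10 µM range) for 24 h at 37 °C, 5% CO₂; lysed, supernatant run in Cell Death Detection ELISAplus (biotin anti-histone/peroxidase anti-DNA on streptavidin plate, ABTS substrate 20 min); absorbance 405 nm. DNA fragmentation given as fold increase, treated/untreated absorbance; mean SD of three independent experiments, t-test vs untreated.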

In assay [10] the test system is PC-3. The assay is described as follows: Antiproliferative activity against human PC3 cells after 120 hrs by MTT assay. It is filed as functional, cell-based. Particulars: PC-3, 120 h. A digest of the protocol: as §1
Assay [11] relates to LNCaP. The assay is described as follows: Induction of necrosis in human LNCAP cells assessed as loss of plasma membrane integrity at 1 to 10 uM after 24 hrs by trypan blue staining-based Neubauer hemocytometric method. It is filed as functional, cell-based. A digest of the protocol: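 LNCaP cells seeded at 1 × 10⁶ cells/well, treated 1–10 µM for 24 h at 37 °C, 5% CO₂; scraped into PBS, mixed 1:1 with 0.5% trypan blue, counted on a Neubauer hemocytometer; percentage of stained cells from at least 3 separate counts.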

In assay [12] the test system is DU-145. The assay is described as follows: Antiproliferative activity against human DU145 cells after 120 hrs by MTT assay. The class given is functional, cell-based. The following applies: DU-145, 120 h. In short, it runs like this: as §1
Assay [13] relates to LNCaP. The assay is described as follows: Antioxidant activity in human LNCAP cells assessed as inhibition of t-BuOOH-induced ROS level at 1 to 10 uM after 30 mins by DCFH-DA dye-based spectrofluorometric analysis relative to control. It is filed as functional.
Assay [14] concerns LNCaP. Put plainly: Prooxidant activity in human LNCAP cells assessed as increase in depletion of intercellular GSH level at 1 to 10 uM after 24 hrs by MCB dye-based spectrofluorometric analysis. The class given is functional, cell-based. In short, it runs like this: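 LNCaP cells seeded at 2 × 10⁴ cells/well, treated 1–10 µM for 24 h at 37 °C, 5% CO₂; washed, 50 µM monochlorobimane in PBS 30 min at 37 °C, fluorescence read at excitation 360 nm, emission 465 nm; arbitrary fluorescence units; mean ± SD, three independent experiments.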

Assay [15] has as its system LNCaP. The assay is described as follows: Induction of apoptosis in human LNCAP cells assessed as increase in DNA fragmentation at 1 to 10 uM after 24 hrs by spectrophotometer relative to control. The class given is functional. In short, it runs like this: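 LNCaP cells seeded at 1 × 10³ cells/well, treated 1–10 µM for 24 h at 37 °C, 5% CO₂; lysed 30 min, centrifuged, supernatant ELISA with biotin anti-histone and peroxidase anti-DNA antibodies on streptavidin plate, ABTS 20 min, read 405 nm. Fold increase = treated/untreated absorbance; mean ± SD, three independent experiments.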

Assay [16] concerns DU-145. The assay is described as follows: Antiproliferative activity against human DU145 cells at 10 uM after 48 hrs by SRB assay relative to control. It is filed as functional. In short, it runs like this:
as §2

The subject of assay [17] is PC-3. Put plainly: Growth inhibition of human PC3 cells at 10 uM after 48 hrs by SRB assay relative to control. It is filed as functional. Particulars: PC-3, 48 h, read-out: GI. In short, it runs like this:
as §2

`COc1cc2nc(N3CCC[C@H](NC(=O)[C@@H]4COc5ccccc5O4)C3)nc(N)c2cc1OC`: the outcome in assay [1], in assay [3], in assay [4] and in assay [6] was inactive. The values for the Ki in assay [2], in assay [5] and in assay [7] were 7.41 nM, 13.2 nM and 33.1 nM, respectively.

For `COc1cc2nc(N3CCN(C(=O)C4COc5ccccc5O4)CC3)nc(N)c2cc1OC` (configuration not stated) [DOXAZOSIN], the IC50 stood at 10500 nM in [8], 12100 nM in assay [10] and 30600 nM in assay [12]. For the same compound, the “fold change (FC)” value in assay [9] is reported as 2.2. Moreover, the result in assay [11] was inactive.

For `COc1cc2nc(N3CCC[C@@H](NC(=O)[C@H]4COc5ccccc5O4)C3)nc(N)c2cc1OC`, the results for the Ki in assay [2], in assay [5] and in assay [7] were 46.8 nM, 295 nM and over 1000 nM, respectively.

On to `COc1cc2nc(N3CCC[C@@H](N)C3)nc(N)c2cc1OC`, for which the values for the Ki in assay [2], in assay [5] and in assay [7] were 178 nM, 102 nM and over 1000 nM, respectively.

On to `COc1cc2nc(N3CCC[C@H](N)C3)nc(N)c2cc1OC`, for which the outcome in assay [1], in assay [3], in [4], in [14], in assay [11] and in assay [6] was inactive. Besides, in assay [15], the result was inactive. Further, the Ki in [2] is 55 nM; in assay [5] it was 28.2 nM; in [7], 191 nM. Moreover, the inhibition entry in [13] is “inactive”.

With `COc1cc2nc(N3CCC[C@H](NC(=O)[C@H]4COc5ccccc5O4)C3)nc(N)c2cc1OC`, the result in [1], in [3], in assay [4] and in assay [6] was inactive. Moreover, the Ki was 63.1 nM in assay [2], 49 nM in [5] and 18.2 nM in [7].

Take `COc1cc2nc(N3CCC[C@@H](NC4=CC(=O)c5ccccc5C4=O)C3)nc(N)c2cc1OC`: the Ki is 25.1 nM in [2], 33.9 nM in assay [5] and 120 nM in assay [7]. The Activity in [16] is 54%. Further, the results for the IC50 in [8], in [10] and in assay [12] were 5780 nM, 18600 nM and 17800 nM, respectively. Besides, the inhibition of growth at 10 µM in assay [17] amounted to 45.5%. Also, in [6], the result was Active.

In the case of `COc1cc2nc(N3CCC[C@H](NC(=O)c4ccco4)C3)nc(N)c2cc1OC`, the result in [1], in assay [3], in [4] and in assay [6] was inactive. The Ki is 0.282 nM in [2], 0.331 nM in assay [5] and 0.631 nM in [7].

For `COc1cc2nc(N3CCC[C@@H](NC(=O)c4ccco4)C3)nc(N)c2cc1OC`, the outcome in assay [1], in assay [3], in assay [4] and in assay [6] was inactive. Besides, the inhibitory constant (Ki) in [2] is 42.7 nM; in assay [5], 37.2 nM; in [7] it was 110 nM.

Consider `COc1cc2nc(N3CCC[C@@H](NC(=O)[C@@H]4COc5ccccc5O4)C3)nc(N)c2cc1OC`, for which the Ki is 316 nM in assay [2], over 1000 nM in [5] and over 1000 nM in assay [7].
